Bioassay records as filed in PubChem.
The list is a sample of the results.
HKDC1 activator: HKDC1 hexokinase activators, primary screen, biochemical, fluorescence, uHTS; Q2TB90; recombinant HKDC1, G6PDH/diaphorase resazurin fluorescence; active compounds read low; activity change, negative = activation, % at 20 µM; actives 0.056% (n = 340,000); AID 493187, 2011;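 active means activation of 40% or more at 20 µM, a change of -40% or lower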
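System: in-house human HKDC1 enzyme, G6PDH and diaphorase coupling enzymes; Quantity: 5 µg/mL HKDC1 final; Buffer or medium: Tris/MgCl2 buffer, pH 8.0; Dosing: single compound dose of 20 µM, 1% DMSO final; Times: 90 min reaction at room temperature, dark; Detection: coupled resazurin-to-resorufin fluorescence, Ex 525/Em 613 nm.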
* hit, by the source's call.

SMILES | HKDC1 activator
CC(=O)N(C1=C(Cl)C(=O)c2ccccc2C1=O)C1CCCCC1 | 58
O=C1C=C(N(CCO)Cc2ccccc2)c2ccccc2C1=O | 35
O=C1C=C(N2CCCCC2)c2ccccc2C1=O | 81
CCN(CC)CCNc1cc(C)nc2c1C(=O)C(=O)C=C2N1CCCCC1 | 45
CC(C)(C)n1[nH]c2c3c(ccc2c1=O)C(=O)c1ccccc1C3=O | 42
COc1cc(/C=C2\SC(c3ccccc3)=NC2=O)cc(Cl)c1O | 49
O=C(O)c1ccc(-c2ccc(/C=c3/sc4nc5ccccc5n4c3=O)o2)cc1Cl | 45
O=C(O)c1cc(O)c2c(c1)C(=O)c1cccc(O)c1C2=O | 40
C=CCOc1ccc(C=NNc2ccc(S(=O)(=O)Nc3ccccc3C(=O)O)cc2[N+](=O)[O-])cc1OC | 51
O=S(=O)(c1ccc(NC(=S)NN=C(Cc2ccccc2)Cc2ccccc2)cc1)N1CCOCC1 | -47*
CC(=NNC(=S)N1CC2CCC(CC2)C1)c1cccc(C)n1 | -47*
Cc1ccc(-c2nc(NC(=O)CSc3cc(C)c4ccccc4n3)ns2)cc1 | 57
Cc1ccc(SSc2cc(C)ccc2N)c(N)c1 | -44*
O=C1CSC(=S)N1N=Cc1ccccc1O | -42*
Cc1cc(C)c(S(=O)(=O)/N=C2/C=C(SCC(=O)O)C(=O)c3ccccc32)cc1C | 51
CC(=O)Nc1ccc2cc3ccc(NC(C)=O)cc3nc2c1 | 43
O=C(/C=C/c1cccs1)Nc1scc(-c2ccccc2)c1C(=O)O | 81
COC(=O)Cn1c2ccc(F)cc2c2nc(C)sc21 | -92*
CCOC(=O)C(C(=O)OCC)c1cc(Br)c2noc3c2c1C(=O)c1ccccc1-3 | 54
